Published values of several laboratories.
Each line is one published result; the experiments were not run side by side.
Sample: plasma

Compound | host | route | dose | setting | measurement | result
Nc1ncn([C@H]2C[C@H](O)[C@@H](CO)O2)c(=O)n1 | female C57BL/6 mouse | oral | 0.4 mg/kg | – | AUC(0-inf) | 71 ng·h/mL
COc1cc2c(NC3CCN(CCCC(=O)NCCCCCCCCCCCC(=O)N[C@H](C(=O)N4C[C@H](O)C[C@H]4C(=O)NCc4ccc(-c5scnc5C)cc4)C(C)(C)C)CC3)nc(N3CCC(F)(F)CC3)nc2cc1OCCCN1CCCC1 | male C57BL/6 mouse | intraperitoneal | 50 mg/kg | single dose | AUC(0-t) | 61 µM·h
CN1CCN(C(=O)[C@H](CCCN[C@@H]2C[C@H]2c2ccc(F)cc2)NC(=O)c2ccc(-n3ccnn3)cc2)CC1 | CD-1 mouse | intravenous | 3 mg/kg | – | AUC(0-t) | 2.52 µM·h
Cc1c(C(=O)O)ccc2c3n(nc12)[C@@H]1[C@H](C3)N(CC2CC2)[C@@]2(C(=O)Nc3cc(Cl)ccc32)[C@H]1c1cccc(Cl)c1F | female mouse | oral | 5 mg/kg | – | AUC(0-inf) | 125 µM·h
C=CS(=O)(=O)c1ccc(Nc2nc(OCC3CCCCC3)c3nc[nH]c3n2)cc1 | male BALB/c mouse | intravenous | 20 mg/kg | single dose | AUC(0-t) | 124 ng·h/mL
CC(=O)O[C@@]12CO[C@@H]1C[C@H](O)[C@@]1(C)C(=O)[C@H](O)C3=C(C)[C@@H](OC(=O)[C@H](O)[C@@H](NC(=O)OC(C)(C)C)c4ccccc4)C[C@@](O)([C@@H](OC(=O)c4ccccc4)[C@H]21)C3(C)C | male Kunming mouse | oral | 20 mg/kg | – | AUC(0-t) | 14.7 ng·h/mL
CCOc1ccc(N(C)S(=O)(=O)c2cc(Cl)sc2C(=O)Nc2cc(Cl)cc(C(=O)O)c2)cc1OC | male C57BL/6 mouse | intraperitoneal | 10 mg/kg | – | AUC(0-t) | 5810 ng·h/mL
CCOC(=O)CN(C(=O)c1ccn2ncc(-c3ccc(C(=O)NC)cc3)c2c1)c1ccc(Cl)cc1 | female C57BL/6 mouse | oral | 10 mg/kg | – | AUC | 1.18 µM·h
Cc1cc2sc(N)nc2c2cccnc12 | female BALB/c mouse | intraperitoneal | 30 mg/kg | single dose | AUC(0-inf) | 45600 ng·h/mL
CCN1CCN(Cc2ccc(NC(=O)c3ccc(C)c(NC(=O)c4cncc(-c5cccs5)c4)c3)cc2C(F)(F)F)CC1 | mouse | intraperitoneal | 20 mg/kg | single dose | AUC(0-t) | 1990 ng·h/mL
CN(C(=O)c1ccn2ncc(-c3ccc(C(N)=O)cc3)c2c1)c1ccc(C#N)cn1 | female C57BL/6 mouse | intravenous | 1 mg/kg | – | AUC | 2.68 µM·h
